Test [1] concerns Human immunodeficiency virus 1. The test is described as follows: Selectivity ratio of Kd for excision of zidovudine-monophosphate from chain terminated DNA/DNA template/primer duplex in 200 nM HIV1 LAI reverse transcriptase M41L/L210W/T215Y mutant to Kd for excision of zidovudine-monophosphate from chain terminated DNA/DNA template/primer duplex in 200 nM wild type HIV1 LAI reverse transcriptase by gel shift mobility assay. On the technique in general: A gel shift assay detects complexes by their altered migration in electrophoresis.

The test system of test [2] is Human immunodeficiency virus type 1 reverse transcriptase (Human immunodeficiency virus 1), Q72547 [M41L,L210W,T215Y]. The experiment in a line: Binding affinity to HIV1 LAI reverse transcriptase M41L/L210W/T215Y mutant assessed as ATP-mediated excision of zidovudine-monophosphate from chain terminated RNA/DNA template/primer duplex. In a few lines: (§1)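 The AZT-MP-terminated ³²P-P20 primer was annealed to a 35-nt RNA template (T35). 200 nM active-site RT with 20 nM T/P in 50 mM Tris-HCl pH 8.0, 50 mM KCl. Started with 3.0 mM ATP and 10 mM MgCl₂. Timed aliquots were quenched and separated on denaturing urea-PAGE, then phosphorimaged.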

Test [3] deals with Human immunodeficiency virus type 1 reverse transcriptase (Human immunodeficiency virus 1, UniProt Q72547, M184V). The experiment in a line: Binding affinity to HIV1 LAI reverse transcriptase M184V mutant assessed as ATP-mediated excision of zidovudine-monophosphate terminated DNA/DNA template/primer duplex chain at 100 uM by gel shift mobility assay. In a few lines:
(§2)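 Native 4% PAGE in Tris-acetate pH 8.0 with 1 mM EDTA, 30 min at 100 V, room temperature. The shifted band was taken as a 1:1 RT-T/P complex to give Kd. Mean ± SD of three experiments.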

The target of test [4] is Human immunodeficiency virus type 1 reverse transcriptase (Human immunodeficiency virus 1, UniProt Q72547). The experiment in a line: Binding affinity to wild type HIV1 LAI reverse transcriptase assessed as ATP-mediated excision of zidovudine-monophosphate terminated DNA/DNA template/primer duplex chain at 100 uM by gel shift mobility assay. In a few lines:
as §2

For test [5], the system named is Human immunodeficiency virus type 1 reverse transcriptase (Human immunodeficiency virus 1), Q72547 [M41L,L210W,T215Y,M184V]. The test is described as follows: Binding affinity to HIV1 LAI reverse transcriptase M41L/L210W/T215Y/M184V mutant assessed as ATP-mediated excision of zidovudine-monophosphate from chain terminated RNA/DNA template/primer duplex. In a few lines:
as §1

Test [6] has the same test system. The test is described as follows: Binding affinity to 200 nM HIV1 LAI reverse transcriptase M41L/L210W/T215Y/M184V mutant assessed as ATP-mediated excision of zidovudine-monophosphate from chain terminated DNA/DNA template/primer duplex at 100 uM. In a few lines:
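Primer P20 (5′-³²P) on DNA template T57 was chain-terminated with WT RT and 100 μM AZT-TP (30 min, 37°C), gel-purified and reannealed. 200 nM active-site RT with 20 nM terminated T/P in 50 mM Tris-HCl pH 8.0, 50 mM KCl. Started with 3.0 mM ATP, 10 mM MgCl₂, 1 μM TTP and 5 μM ddCTP. Timed aliquots were run on 7 M urea-16% PAGE and phosphorimaged.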

Calls of active or inactive are those of the source. No cut-off for these calls is given here.

The Kd is a measure of binding affinity in units of concentration. On to `Cc1cn([C@H]2C[C@H](N=[N+]=[N-])[C@@H](COP(=O)(O)O)O2)c(=O)[nH]c1=O` [AZIDOTHYMIDINE MONOPHOSPHATE], for which, in test [1], the fold change (FC) was found to be 4. The outcome in test [2], in test [5] and in test [6] was Active. Besides, the Kd amounted to 76.9 nM in test [3] and 19.8 nM in test [4].

Source of the values: ChEMBL document CHEMBL1153554, “Mechanisms by which the G333D mutation in human immunodeficiency virus type 1 Reverse transcriptase facilitates dual resistance to zidovudine and lamivudine” (Antimicrob Agents Chemother, 2008).
